# High-throughput results (PubChem)
# This is a sample that favours compounds with a hit; in the whole collection about 5.9% have one here.
# T cruzi growth – T. cruzi proliferation inhibition. T. cruzi beta-gal in NIH3T3, GalScreen luminescence, 90 h. inhibition, % at 8.34 µM. actives 5.9% (n = 77,000). AID 624255;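 active = mean inhibition above about 93%, with at least 55% of replicates each passing it, limit read from the data, passing the limit was not always enough; inconclusive = only one of those two conditions holds; inactive = neither condition holds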
# Pf Dd2 growth – inhibitors of Plasmodium falciparum Dd2 growth; P. falciparum Dd2 growth, SYBR Green, 72 h; stronger effect = lower value; activity change, % at 10 µM; actives 2.3% (n = 94,000); AID 1159554; in the data active = activity change below about -80%; inconclusive = no clear call, values can overlap the other calls
# IDH1 R132H inh – blocks human IDH1 R132H reductase activity; O75874; inhibition, % at 10 µM; diaphorase/resazurin fluorescence, 60 min; actives 0.18% (n = 70,000); in the data active = inhibition above about 34%; inconclusive = no clear call, values can overlap the other calls; inactive = below about 11%;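 note: 0% = DMSO and 100% = no enzyme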
# Target sequence (O75874 whole entry R132H): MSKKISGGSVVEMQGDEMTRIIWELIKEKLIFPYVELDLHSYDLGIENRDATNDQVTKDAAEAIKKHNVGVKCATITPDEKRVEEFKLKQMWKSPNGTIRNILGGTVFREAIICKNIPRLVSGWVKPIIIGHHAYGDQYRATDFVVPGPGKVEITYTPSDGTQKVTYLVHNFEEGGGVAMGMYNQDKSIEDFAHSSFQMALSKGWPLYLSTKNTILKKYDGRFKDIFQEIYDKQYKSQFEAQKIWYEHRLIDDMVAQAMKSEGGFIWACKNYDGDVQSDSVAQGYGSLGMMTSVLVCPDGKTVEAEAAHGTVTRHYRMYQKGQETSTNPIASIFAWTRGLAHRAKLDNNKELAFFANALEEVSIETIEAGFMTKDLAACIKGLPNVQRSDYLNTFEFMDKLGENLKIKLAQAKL
# KDM4C inh – inhibitors of human demethylase GASC-1 KDM4C | inhibition, % at 12.5 µM | Q9H3R0 | GST-KDM4C 2-372, H3K9me3 peptide, LANCE TR-FRET | actives 0.15% (n = 96,000) | AID 720574;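 active = mean replicate inhibition above about 25%, with at least 55% of replicates also reaching it, limit read from the data, passing the limit was not always enough; inconclusive = only one of those two conditions met; inactive = neither condition met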
#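 Assay system: GST-GASC-1 enzyme fragment 2-372 | Amount: 10 nM enzyme | Medium: HEPES buffer, pH 7.5, plus ascorbate | Reagent: H3K9me3 peptide substrate, Fe(II), 2-oxoglutarate | Doses: Single-point compound screen | Incubation: 30 min demethylation and 1 h detection at room temperature | Measured by: LANCE TR-FRET, excitation 340 nm, emissions 618 and 671 nm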
# Numbers without * were called inactive; ? = inconclusive; . = no result shown; ! = not confirmed by another sample.
SMILES,T cruzi growth,Pf Dd2 growth,IDH1 R132H inh,KDM4C inh
Cc1ccc(S(=O)(=O)Nc2ccc3c(c2)CC(=O)N([C@@H](C)CO)C[C@H](C)[C@@H](CN(C)C(=O)Nc2ccccc2)O3)cc1,2.7,30.2,-4.4,-1.4
CO[C@H]1CN(C)C(=O)c2cc(NC(=O)Cc3ccccc3)ccc2OC[C@H](C)N(C(=O)c2ccccc2F)C[C@H]1C,5.1,-88.9*,0.2,-2.7
CN1C(=O)c2cc(NC(=O)C3CCC3)ccc2OC[C@H]2O[C@H](CC(=O)NCc3ccccc3F)CC[C@H]21,.,-33.6,.,-2.7
Cc1ccc(S(=O)(=O)N(C)C[C@@H]2OCCCC[C@@H](C)Oc3ccc(NC(=O)Nc4ccccc4)cc3C(=O)N([C@@H](C)CO)C[C@@H]2C)cc1,24.8,-90.9*,.,0.5
C[C@H]1CN([C@@H](C)CO)C(=O)c2cccc(NC(=O)Nc3cccc4ccccc34)c2O[C@H]1CN(C)C(=O)NC1CCCCC1,52.9,-84.6*,-0.6,-3.7
CO[C@@H]1CN(C)C(=O)c2ccc(NC(=O)Nc3ccccc3F)cc2OC[C@@H](C)N(CC2CC2)C[C@H]1C,71.7,-87.9*,0.4,0.0
COc1ccc2c3c([nH]c2c1)[C@H](CO)N(C(=O)NC(C)C)CC31CN(Cc2ccccc2)C1,.,-64.6,.,-1.0
C[C@H]1CN([C@@H](C)CO)C(=O)CCCn2nncc2CO[C@H]1CN(C)Cc1ccccc1C(=O)O,-24.5,1.6,2.1,-1.2
OC[C@@H]1[C@H](c2ccc(-c3ccc(F)cc3)cc2)[C@@H](CNC2CCCC2)N1CCC(F)(F)F,.,-96.6*,.,-0.7
C[C@H]1CN([C@@H](C)CO)S(=O)(=O)c2ccc(C#Cc3ccccn3)cc2O[C@@H]1CN(C)C,.,13.4,-0.1,-1.2
C[C@H](CO)N1C[C@H](C)[C@@H](CN(C)Cc2cncnc2)Oc2ncc(C#CC(C)(C)O)cc2C1=O,55.6,10.6,1.4,-4.2
C[C@@H]1CN([C@@H](C)CO)C(=O)c2cc(-c3ccc(F)cc3)cnc2O[C@@H]1CN(C)C(=O)Cc1ccccc1,2.1,-19.8,-0.2,-1.0
C[C@@H]1CCCCO[C@@H](CN(C)Cc2ccc(Cl)c(Cl)c2)[C@@H](C)CN([C@H](C)CO)C(=O)c2cc(NC(=O)Cc3ccccc3)ccc2O1,93.7,-39.5,0.9,10.8
C[C@H]1CN([C@@H](C)CO)C(=O)c2c(c3ccccc3n2C)-c2ccccc2CO[C@@H]1CN(C)Cc1ccc(-c2ccccc2)cc1,.,-91.5*,.,-3.1
COc1cccc(NC(=O)N2[C@H](CO)[C@H](c3ccccc3)[C@H]2CNCC(C)C)c1,44.6,-82.2*,.,0.0
C[C@H]1CN([C@@H](C)CO)C(=O)c2cccc(NC(=O)Nc3ccccc3)c2O[C@@H]1CN(C)Cc1ccc(Oc2ccccc2)cc1,81.1,-40.0,0.7,.
COc1ccc(S(=O)(=O)N(C)C[C@H]2OCCCC[C@@H](C)Oc3ccc(NS(=O)(=O)c4ccc(C)cc4)cc3C(=O)N([C@H](C)CO)C[C@@H]2C)cc1,7.5,-17.6,.,0.5
CCCNC(=O)N1[C@H](CO)[C@@H](c2ccc(-c3ccccc3)cc2)[C@@H]1CNC(C)=O,0.8,1.8,.,-0.2
CO[C@@H]1CN(C)C(=O)c2ccc(NC(=O)Nc3ccc(C(F)(F)F)cc3)cc2OC[C@H](C)NC[C@H]1C,27.8,-94.5*,0.0,-2.4
C[C@@H]1CN([C@H](C)CO)C(=O)c2c(c3ccccc3n2C)-c2ccccc2CO[C@@H]1CN(C)C(=O)[C@H](C)c1ccccc1,.,-90.8*,.,0.6
C[C@H](CO)N1C[C@H](C)[C@@H](CN(C)S(=O)(=O)c2ccccc2)Oc2c(NC(=O)Nc3cccc4ccccc34)cccc2C1=O,36.2,-35.8,.,8.0
Cc1ccc(S(=O)(=O)N(C)C[C@@H]2OCCCC[C@@H](C)Oc3ccc(NC(=O)Cc4ccccc4)cc3C(=O)N([C@H](C)CO)C[C@@H]2C)cc1,52.5,-81.5*,.,-1.1
C[C@H]1CN([C@@H](C)CO)S(=O)(=O)c2ccc(-c3ccc(F)cc3)cc2O[C@H]1CN(C)CC1CC1,.,-82.0*,-3.6,4.7
CS(=O)(=O)Nc1ccc2c(c1)[C@H]1C[C@@H](CC(=O)NCc3ccccc3)O[C@@H](CO)[C@H]1O2,29.3,18.3,-0.2,5.2
Cc1ccc(-c2ccc([C@@H]3[C@@H]4CN(Cc5ccccc5F)C[C@H]3N4)cc2)cc1,.,-86.8*,.,-2.7
SMILES,T cruzi growth,Pf Dd2 growth,IDH1 R132H inh,KDM4C inh
CCCN(C)C[C@H]1OCCCC[C@@H](C)Oc2ccc(NS(=O)(=O)c3ccc(Cl)cc3)cc2C(=O)N([C@@H](C)CO)C[C@H]1C,33.0,-85.9*,2.9,1.0
C[C@@H]1CN([C@@H](C)CO)C(=O)c2cc(NC(=O)C3CCCCC3)ccc2O[C@@H](C)CCCCO[C@@H]1CN(C)C(=O)Nc1cccc2ccccc12,55.2,-89.2*,.,-3.3
C[C@H](CO)N1C[C@H](C)[C@H](CN(C)S(=O)(=O)c2ccc([N+](=O)[O-])cc2)OCc2ccccc2-c2c(n(C)c3ccccc23)C1=O,.,-92.3*,.,-1.5
C[C@@H]1CCCCO[C@H](CN(C)C(=O)C2CCCCC2)[C@@H](C)CN([C@@H](C)CO)C(=O)c2cc(NC(=O)Cc3ccccc3)ccc2O1,42.0,-84.9*,.,-1.5
CCC(=O)N1CC2(CCN(C(=O)Nc3ccccc3F)CC2)c2c([nH]c3cc(OC)ccc23)[C@H]1CO,.,-90.3*,.,-2.2
Cc1ccc(-c2ccc(C3[C@@H]4CN(Cc5cccnc5)C[C@H]3N4)cc2)cc1 (some centres not stated),.,-90.9*!,.,1.5
O=C(N[C@@H]1CC[C@@H](CC(=O)N2CCCCC2)O[C@H]1CO)c1ccccn1,-53.2,27.3,0.1,-0.9
Cc1noc(C)c1S(=O)(=O)Nc1ccc2c(c1)C(=O)N([C@@H](C)CO)C[C@@H](C)[C@@H](CN(C)S(=O)(=O)c1ccc(Cl)cc1)OCCCC[C@H](C)O2,61.0,-92.0*,.,-0.2
COc1cccc(CN(C)C[C@H]2OCc3ccccc3-c3c(n(C)c4ccccc34)C(=O)N([C@H](C)CO)C[C@H]2C)c1,.,-88.0*,.,-0.4
C[C@@H]1CN([C@H](C)CO)C(=O)c2cccc(NC(=O)CCCCCC(=O)Nc3ccccc3N)c2O[C@@H]1CN(C)S(=O)(=O)c1cccs1,.,-84.2*,.,2.4
CO[C@@H]1CN(C)C(=O)c2ccc(NC(=O)Nc3ccccc3Cl)cc2OC[C@H](C)NC[C@@H]1C,-33.1,-7.6,-0.3,0.3
